rCAG binder: binders of r(CAG) RNA repeats, primary screen, biochemical, fluorescence | r(CAG) RNA repeat, TO-PRO-1 dye displacement fluorescence | inhibition, % at 3 µM | 370,000 compounds, 1.3% hits | AID 651821, 2012;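 active means inhibition above the plate cutoff, the mean of all test compounds on that plate plus 3 SD, cut at about 35% in these data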;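 further: higher means more dye released from RNA so lower well fluorescence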
STEP block: STEP phosphatase inhibitors, primary screen, biochemical, fluorescence intensity, uHTS; Tyrosine-protein phosphatase non-receptor type 5 (Homo sapiens), P54829; recombinant STEP, OMFP fluorogenic substrate; inhibition, % at 20 µM; 360,000 compounds, 0.25% hits;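 active means inhibition at 20 µM, scaled per plate between control wells, above about 37%, limit read from the data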
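medium = Bis-Tris buffer pH 6.0, 2.5 mM DTT, 0.005% Tween 20 | test system = STEP (striatal-enriched tyrosine phosphatase) enzyme, cell-free | measure = normalized % inhibition | compound dosing = 20 µM, 1% DMSO | also added = 25 µM OMFP | schedule = reaction 20 min, ambient temperature | measured by = fluorescence read at 480 nm ex / 540 nm em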
Scp1 inh: Scp-1 phosphatase inhibitors, primary screen, biochemical, colorimetric, uHTS | Carboxy-terminal domain RNA polymerase II polypeptide A small phosphatase 1 (Homo … | Recombinant Scp1, phosphopeptide, malachite green phosphate absorbance | AID 493091, 2011 | 340,000 compounds, 0.88% hits | inhibition, % at 20 µM;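 active means inhibition above about 50% at 20 µM, limit read from the data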
Target sequence (Q9GZU7 76-261 limits assumed): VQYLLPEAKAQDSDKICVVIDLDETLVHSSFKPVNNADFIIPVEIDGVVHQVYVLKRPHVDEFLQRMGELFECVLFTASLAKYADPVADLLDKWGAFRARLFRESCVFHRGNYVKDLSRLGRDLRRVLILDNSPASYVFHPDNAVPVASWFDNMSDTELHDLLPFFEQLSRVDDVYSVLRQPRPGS
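Assay system: SCP-1 catalytic fragment, aa 76-261 | Buffer or medium: Tris acetate buffer pH 5.5 with MgCl2 and Tween-20 | Compound: One concentration, 20 µM, with 1.0% DMSO | Also added: Phospho 17-mer peptide substrate | Signal: Absorbance at 630 nm | Incubation: 45 min enzyme reaction at room temperature | Measure: % inhibition of SCP-1 phosphate liberation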
LMPTP block: LMPTP phosphatase inhibitors, primary screen, biochemical, fluorescence intensity, uHTS. Low molecular weight phosphotyrosine protein phosphatase (Homo sapiens), P24666. recombinant LMPTP-A, OMFP fluorogenic substrate. inhibition, % at 20 µM. 360,000 compounds, 0.22% hits. AID 651560, 2012;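 active means compounds that cut the enzyme signal by at least half of the control window in the single-dose screen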
Target sequence (P24666 whole entry, looked up): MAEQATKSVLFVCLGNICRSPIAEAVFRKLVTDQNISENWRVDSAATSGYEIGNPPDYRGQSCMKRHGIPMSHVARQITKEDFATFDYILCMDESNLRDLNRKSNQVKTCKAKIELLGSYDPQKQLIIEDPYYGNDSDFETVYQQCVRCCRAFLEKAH
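Material: LMPTP-A; amount: 0.625 nM enzyme; doses: single 20 µM dose; times: reaction 50 min, room temperature, dark; technique: fluorescence intensity of OMFP turnover product; benchmarks: no-enzyme and uninhibited controls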
NadD inh: inhibitors of S. aureus NadD, primary screen, biochemical, colorimetric, uHTS. Nicotinate-nucleotide adenylyltransferase NadD (Staphylococcus aureus N315). purified NadD enzyme, colorimetric absorbance read-out. AID 602399, 2012. inhibition, % at 20 µM. 360,000 compounds, 0.78% hits; in the data active means inhibition above about 26%
Scp-1 conf: Scp-1 phosphatase inhibitors, retest, confirmation, biochemical, colorimetric, single concentration; shares compounds with Scp1 inh; recombinant SCP-1 catalytic domain, phosphate release, malachite green absorbance; inhibition, % at 20 µM; 2,500 compounds, 61% hits
MG interference: colorimetric readout interference by compounds, confirmation, artefact control for Scp-1 inhibitor project, biochemical, single concentration | shares compounds with Scp1 inh | Colorimetric interference counterscreen, malachite green absorbance 630 nm | apparent inhibition (interference), % at 20 µM | 2,500 tested, under 10 active | AID 540313, 2011;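 further: compounds added after enzyme reaction finished so only phosphate colour detection is probed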
Scp-1 Tm shift: Scp-1 binding by thermal shift, confirmation, orthogonal assay for Scp-1 inhibitor project, biophysical, differential scanning fluorimetry; shares compounds with Scp1 inh; Recombinant SCP1, Sypro Orange thermal shift Tm; thermal shift relative to vanadate control, % at 40 µM; 1,500 compounds, 25% hits; AID 540329, 2011;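 active means substances whose mean melting-temperature shift, as a percentage of the reference inhibitor's shift, reaches about 5.3%, limit read from the data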
STEP inh conf: STEP phosphatase inhibitor hit confirmation, biochemical, fluorescence intensity, single concentration; shares compounds with STEP block; recombinant STEP, OMFP fluorogenic substrate; inhibition, % at 20 µM; 520 compounds, 32% hits; AID 623866, 2012; call rule not given here
rCAG bind conf: small molecules binding CAG repeat RNA – biochemical, fluorescence, confirmation. inhibition, % at 3 µM. shares compounds with rCAG binder. r(CAG) RNA repeat, TO-PRO-1 dye displacement fluorescence. 4,300 compounds, 70% hits. AID 652065, 2013;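 active means inhibition above a per-plate cutoff, the mean inhibition of sample wells plus 3 SD, cut at about 35% in these data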;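 further: loss of TO-PRO-1 fluorescence as compound displaces dye from 1x1 AA loop RNA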
dCAG dye counter: displacement of TO-PRO-1 from CAG DNA duplex, counter-screen for rCAG RNA repeat binder project, biochemical, fluorescence, TO-PRO-1 dye, d(CAG) DNA oligo. shares compounds with rCAG binder. d(CAG) DNA oligo TO-PRO-1 dye displacement. inhibition, % at 3 µM. 4,300 compounds, 94% hits. AID 652068, 2013;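 active means inhibition above its plate's cutoff, the mean test-well inhibition plus 3 SD, cut at about 4.8% in these data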;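 further: hits displace the dye from DNA and so lower well fluorescence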
DNA CAG DR: inhibitors of DNA CAG/GTC TO-PRO-1 complex, dose response, counter-screen for rCAG RNA repeat binder project, biochemical, fluorescence, TO-PRO-1 dye | 250 compounds, 20% hits | DNA CAG/GTC duplex TO-PRO-1 dye displacement fluorescence | shares compounds with rCAG binder | AID 686960, 2013 | IC50, µM; in the data active means IC50 below about 10 µM
Hits are given with their value; n = inactive; x = not tested or not shown. Most compounds without a hit are left out; they make up all but 2.6% or so of the library.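 How the source made its calls, unless noted: active means inhibition of at least 30% at 20 µM; inactive means the rest.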

SMILES | rCAG binder | STEP block | Scp1 inh | LMPTP block | NadD inh | Scp-1 conf | MG interference | Scp-1 Tm shift | rCAG bind conf | dCAG dye counter | others
Cc1ccc(S(=O)(=O)Nc2nc(C)c(C(=O)NNS(=O)(=O)c3ccccc3)s2)cc1 | n | n | n | n | n | x | x | x | x | x
O=C(O)CCN1C(=O)c2ccc(NC(=O)C(c3ccccc3)c3ccccc3)cc2C1=O | 48 | n | 67 | n | n | n | n | x | 35 | 8.0
O=C(/C=C/c1ccc(Cl)cc1)NC(=S)Nc1ccc(C(=O)O)cc1 | n | 92 | 96 | 67 | n | 88 | n | n | x | x | STEP inh conf=50
O=c1[nH]n2c(=O)c3c([nH]c2c1N=Nc1cccc(Cl)c1)CCCC3 | 75 | n | 95 | n | n | 46 | n | 30 | 85 | 48
CC1(C(=O)N2CCC(Oc3cccnc3)CC2)CC1 | n | x | x | x | x | x | x | x | x | x
COc1ccc(OC)c(NC(=O)CSc2ncnc3sc(C)cc23)c1 | 72 | n | 80 | n | n | 64 | n | 12 | 64 | 34
Cc1ccc(S(=O)(=O)/N=C2/NC(=O)/C(=C/c3ccc(Br)o3)S2)cc1 | 93 | n | 56 | n | n | 54 | n | 14 | 83 | 54
Cc1cccc(-c2cccc3c4c([nH]c23)[C@@H]2C[C@H](N(C)C(=O)c3ccco3)[C@H]([C@H](C)O)C(=O)N2CC4)c1 | n | x | x | x | x | x | x | x | x | x
Cc1ccc(-c2csc(Nc3ccc(S(N)(=O)=O)cc3)n2)o1 | n | n | n | n | n | x | x | x | x | x
O=C(Nc1cccc(C(F)(F)F)c1)c1cc[n+]([O-])cc1 | n | n | n | n | n | x | x | x | x | x
CC(=O)Nc1ccc(S(=O)(=O)NCCN2CCNC2=O)cc1Cl | n | n | n | n | n | n | n | x | x | x
CCc1c(C)[nH]n(-c2ccc(Oc3ccccc3)c(S(=O)(=O)O)c2)c1=O | x | 53 | 79 | n | n | 80 | n | n | x | x | STEP inh conf=36
CCCSC1=N/C(=C\c2ccc([N+](=O)[O-])o2)C(=O)S1 | 40 | n | 60 | n | n | 72 | n | 11 | 47 | 20 | DNA CAG DR=n
O=C(N/N=C/C=C/c1ccc([N+](=O)[O-])cc1)c1cccs1 | n | 96 | 101 | 87 | n | 91 | n | 6.4 | x | x | STEP inh conf=n
CCCSc1nnc(NC(=O)CSc2sc3c(O)cc(=O)[nH]c3c2C#N)s1 | 65 | n | 70 | n | n | 65 | n | 12 | 80 | 46
N#Cc1cccc(NC(=O)CSc2sc3c(O)cc(=O)[nH]c3c2C#N)c1 | 47 | n | 50 | 70 | n | n | n | x | n | 7.3
Cc1ccc(S(=O)(=O)n2ccc3c(OCCOCCNCc4ccc(F)cc4)cccc32)cc1 | n | n | n | n | n | x | x | x | x | x
CSc1ccc(/C=C(\C(=O)O)c2ccc(S(=O)(=O)N3CCCC3)s2)cc1 | 39 | n | 69 | n | n | 68 | n | 5.6 | n | 10
O=C(N/N=C/c1ccccn1)c1cc(-c2ccc(Cl)s2)[nH]n1 | n | 42 | n | n | n | x | x | x | x | x | STEP inh conf=n
O=c1oc2c(-c3ccc([N+](=O)[O-])cc3)cc(O)cc2s1 | 40 | n | 103 | n | n | 66 | n | 10 | n | 7.7
C[C@@H]1COc2cc(N3CCCC3)ccc2S(=O)(=O)N1C | n | x | x | x | x | x | x | x | x | x
Cn1c(=O)c(=O)n(C)c2cc(S(=O)(=O)N3CCCC3C(=O)Nc3ccccc3F)ccc21 (stereo not drawn) | n | n | n | n | n | n | n | x | x | x
CCc1ccc(NC(=O)CS(=O)CC(=O)Nc2ccc(N3CCOCC3)cc2)cc1 (stereo not drawn) | n | 72 | 79 | 63 | n | 88 | n | n | x | x | STEP inh conf=n
O=C(COC(=O)c1cc(=O)[nH]c2ccccc12)NC(=O)NC1CCCCC1 | n | n | n | n | n | n | n | x | x | x
Nc1c(C(=O)O)ccc2c1C(=O)c1ccccc1C2=O | n | n | n | n | n | x | x | x | x | x
SMILES | rCAG binder | STEP block | Scp1 inh | LMPTP block | NadD inh | Scp-1 conf | MG interference | Scp-1 Tm shift | rCAG bind conf | dCAG dye counter | others
COc1ccc(-c2cc3ccc(OCC(C)=O)cc3oc2=O)cc1OC | n | n | n | n | n | x | x | x | x | x
CC(C)OC(=O)CC1C(=O)NCCN1C(=S)NC(=O)CCc1ccccc1 (stereo not drawn) | n | n | n | n | n | n | n | x | x | x
O=C(CSc1ccsc1[N+](=O)[O-])Nc1cccc(F)c1 | 35 | n | 75 | n | n | 59 | n | 9.1 | n | 12
Cc1ccccc1C(=O)NC1CCCCN(C(C)C)C1=O (stereo not drawn) | n | x | x | x | x | x | x | x | x | x
O=C(/C=C/c1ccc(Cl)cc1)NC(=S)Nc1ccccc1C(=O)O | 35 | n | 58 | n | n | 67 | n | 7.8 | n | 9.1
CN(CC#Cc1ccccc1)C(N)=NC(=O)/C=C/c1ccccc1 | n | x | x | x | x | x | x | x | x | x
Cc1cccc(NC(=O)COc2ccc(/C=C\c3[nH]c(=O)[nH]c(=O)c3[N+](=O)[O-])cc2)c1 | 87 | n | 79 | 55 | n | 74 | n | 5.5 | 87 | 66
CS(=O)(=O)C1=NSC2=NC(=O)/C(=C\c3cccn3-c3ccc(Cl)cc3)C(=N)N21 | 85 | 95 | 83 | n | n | 79 | n | n | 85 | 54

High-throughput results (PubChem BioAssay)
